Activity calls are given as the source filed them. The calls are words filed in the database; no cut-off is given here.
Tests used:
[1] = target: Protein smoothened (Homo sapiens, UniProt Q99835); assay: Displacement of BODIPY-labelled cyclopamine from human Smo receptor expressed in HEK293 cells after 2 hrs by fluorescence microscopy; type: cell-based
How it was run: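 HEK293 cells stably expressing human Smo, grown on poly-D-lysine coverslips and fixed in 4% paraformaldehyde. BODIPY fluorescence above the no-probe background, normalized to DAPI nuclear area in 3–4 fields per coverslip, given as % of probe-alone signal.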

[2] = species: Rattus norvegicus; assay: Antiproliferative activity against rat cerebellar granule cell precursors at 1 uM by [3H]-thymidine incorporation assay; type: functional
[3] = target: Smoothened (Mus musculus) (UniProt P56726); assay: Inhibition of Smo-mediated Hh signaling in mouse Shh-light2 cells by luciferase reporter gene assay
[4] = Antiproliferative activity against SAG-induced rat cerebellar granule cell precursors by [3H]-thymidine incorporation assay; type: functional
How it was run: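 Primary rat cerebellar granule cell precursors stimulated with SAG (0.01 μM) together with increasing concentrations of test compound. Proliferation read as [3H]-thymidine incorporation, expressed as % of maximal SAG response. Quadruplicates, n = 3–10 independent experiments. IC50 and Hill coefficient obtained by curve fitting.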

[5] = tested on: C3H 10T1/2; assay: Inhibition of SAG-induced differentiation of mouse mesenchymal pluripotent C3H10T1/2 cells to alkaline phosphatase positive oeseoblasts at 10 uM after 6 days; details: C3H 10T1/2, 6 days
[6] = target: Smoothened (Mus musculus) (UniProt P56726); assay: Inhibition of Smo-mediated Hh signaling in mouse Shh-light2 cells at 0.3 uM by luciferase reporter gene assay; details: Shh Light II
[7] = Ratio of Cur61414 IC50 to compound IC50 for inhibition of SAG-induced rat cerebellar granule cell precursors by [3H]-thymidine incorporation assay; type: functional
[8] = tested on: C3H 10T1/2; assay: Inhibition of SAG-induced differentiation of mouse mesenchymal pluripotent C3H10T1/2 cells to alkaline phosphatase positive oeseoblasts after 6 days; details: C3H 10T1/2, 6 days
[9] = Ratio of cyclopamine IC50 to compound IC50 for inhibition of SAG-induced rat cerebellar granule cell precursors by [3H]-thymidine incorporation assay; type: functional
[10] = target: Smoothened (Mus musculus) (UniProt P56726); assay: Inhibition of Smo-mediated Hh signaling in mouse Shh-light2 cells at 3 uM by luciferase reporter gene assay; details: Shh Light II
[11] = target: Smoothened (Mus musculus) (UniProt P56726); assay: Antagonist activity at Smo receptor

Sequence of Protein smoothened (Q99835 whole entry): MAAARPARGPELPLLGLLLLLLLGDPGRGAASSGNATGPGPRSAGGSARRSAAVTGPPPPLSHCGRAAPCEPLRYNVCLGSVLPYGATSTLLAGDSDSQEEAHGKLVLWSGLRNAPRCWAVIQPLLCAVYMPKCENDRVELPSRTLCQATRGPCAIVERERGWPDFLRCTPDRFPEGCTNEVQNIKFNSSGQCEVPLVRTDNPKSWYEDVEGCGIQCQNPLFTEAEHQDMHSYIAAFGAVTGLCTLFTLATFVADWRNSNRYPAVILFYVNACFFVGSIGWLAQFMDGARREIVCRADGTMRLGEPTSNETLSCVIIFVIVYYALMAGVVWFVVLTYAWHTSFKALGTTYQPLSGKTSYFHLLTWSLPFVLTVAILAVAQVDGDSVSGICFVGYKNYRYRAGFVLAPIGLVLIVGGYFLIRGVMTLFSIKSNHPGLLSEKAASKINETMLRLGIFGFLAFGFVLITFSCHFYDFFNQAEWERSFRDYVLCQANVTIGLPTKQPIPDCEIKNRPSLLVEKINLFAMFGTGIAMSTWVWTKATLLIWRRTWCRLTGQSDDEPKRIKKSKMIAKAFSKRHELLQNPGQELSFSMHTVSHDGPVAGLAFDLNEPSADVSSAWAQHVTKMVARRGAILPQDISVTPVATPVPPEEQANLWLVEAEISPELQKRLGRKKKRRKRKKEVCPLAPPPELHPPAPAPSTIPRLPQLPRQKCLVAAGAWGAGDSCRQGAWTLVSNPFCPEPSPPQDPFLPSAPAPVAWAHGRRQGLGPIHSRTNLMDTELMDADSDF
Sequence of Smoothened (Mus musculus) (P56726 whole entry, looked up): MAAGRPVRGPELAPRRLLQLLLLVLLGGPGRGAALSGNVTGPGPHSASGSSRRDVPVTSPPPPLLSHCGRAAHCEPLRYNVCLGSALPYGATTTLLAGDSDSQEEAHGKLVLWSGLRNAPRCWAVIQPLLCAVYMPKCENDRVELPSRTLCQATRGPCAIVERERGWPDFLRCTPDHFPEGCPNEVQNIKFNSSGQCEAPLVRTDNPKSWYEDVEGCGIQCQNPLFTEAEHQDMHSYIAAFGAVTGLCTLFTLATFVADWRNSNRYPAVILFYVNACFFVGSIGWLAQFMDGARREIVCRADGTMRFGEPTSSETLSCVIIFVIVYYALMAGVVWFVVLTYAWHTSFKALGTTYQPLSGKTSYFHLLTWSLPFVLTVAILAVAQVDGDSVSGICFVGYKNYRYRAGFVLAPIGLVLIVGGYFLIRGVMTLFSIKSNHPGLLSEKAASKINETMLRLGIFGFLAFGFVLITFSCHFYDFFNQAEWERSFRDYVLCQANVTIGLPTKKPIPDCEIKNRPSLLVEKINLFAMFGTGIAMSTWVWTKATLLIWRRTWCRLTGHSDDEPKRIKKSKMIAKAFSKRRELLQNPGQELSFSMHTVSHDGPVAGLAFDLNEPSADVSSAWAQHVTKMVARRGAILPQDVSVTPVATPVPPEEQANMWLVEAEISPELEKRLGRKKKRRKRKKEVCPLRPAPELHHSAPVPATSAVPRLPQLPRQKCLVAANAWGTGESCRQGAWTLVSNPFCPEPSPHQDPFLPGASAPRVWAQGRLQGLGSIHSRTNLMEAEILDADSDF

| SMILES | IC50 [1] | Activity [2] | IC50 [3] | IC50 [4] | inhibition at 10 µM [5] | inhibition [6] | Ratio IC50 [7] | IC50 [8] | Ratio IC50 [9] | inhibition [10] | IC50 [11] |
| --- | --- | --- | --- | --- | --- | --- | --- | --- | --- | --- | --- |
| COc1cc(C(=O)NC(=O)Nc2ccc(C)c(NC(=O)c3ccc(-c4ccccc4)cc3)c2)cc(OC)c1OC | 24 nM | inactive | 13 nM | 6 nM | 101% | 96% | 20 | 25 nM | 20 | 99% | – |
| COc1cc(C(=O)NC(=S)Nc2ccc(C)c(NC(=O)c3ccc(-c4ccccc4)cc3)c2)cc(OC)c1OC | 63 nM | inactive | 41 nM | 9 nM | 100% | 98% | 20 | 60 nM | 20 | 98% | – |
| COc1cc(C(=O)NC(=O)Nc2cccc(NC(=O)c3ccccc3)c2)cc(OC)c1OC | 107 nM | inactive | 160 nM | 106 nM | 101% | 76% | – | 130 nM | – | 96% | 160 nM |
| COc1cc(C(=O)NC(=S)Nc2ccc(C)c(C(=O)Nc3ccccc3)c2)cc(OC)c1OC | – | – | 1800 nM | – | 99% | 13% | – | 2500 nM | – | 89% | – |
| COc1cc(C(=O)NC(=N)Nc2cccc(NC(=O)c3ccccc3)c2)cc(OC)c1OC | – | – | 290 nM | – | – | – | – | 430 nM | – | – | 290 nM |
| CS(=O)(=O)c1ccc(C(=O)Nc2ccc(Cl)c(-c3ccccn3)c2)c(Cl)c1 [VISMODEGIB] | – | – | – | 4 nM | 99% | – | – | 11 nM | – | – | – |
| COc1cc(C(=O)NC(=S)Nc2ccc(C)c(NC(=O)c3ccc(-c4ccc(F)cc4)cc3)c2)cc(OC)c1OC | – | – | 29 nM | – | 86% | 96% | – | 30 nM | – | 97% | – |
| COc1cccc(CN(C(=O)CC(C)(C)C)[C@H]2C[C@@H](C(=O)N3CCNCC3)N(Cc3ccc4c(c3)OCO4)C2)c1 | – | – | 140 nM | 95 nM | – | – | – | 300 nM | – | – | – |
| CC1=C2C[C@H]3[C@@H](CC=C4C[C@@H](O)CC[C@@]43C)[C@@H]2CC[C@]12O[C@@H]1C[C@H](C)CN[C@H]1[C@H]2C [CYCLOPAMINE] | – | – | – | 100 nM | 98% | – | – | 620 nM | – | – | – |
| COc1cc(C(=O)NC(=N)Nc2ccc(C)c(NC(=O)c3ccc(-c4ccccc4)cc3)c2)cc(OC)c1OC | 5 nM | inactive | 15 nM | 6 nM | – | – | 20 | 11 nM | 20 | – | – |
| COc1cc(C(=O)NC(=S)Nc2ccc(Cl)c(C(=O)Nc3ccccc3)c2)cc(OC)c1OC | – | – | 520 nM | – | 96% | 11% | – | 1500 nM | – | 95% | – |
| COc1cc(C(=O)NC(=S)Nc2cccc(NC(=O)c3ccccc3)c2)cc(OC)c1OC | 300 nM | inactive | 650 nM | 338 nM | 96% | 15% | – | 900 nM | – | 96% | 650 nM |
| COc1cc(C(=O)NC(=O)Nc2ccc(Cl)c(NC(=O)c3ccc(-c4ccccc4)cc3)c2)cc(OC)c1OC | – | – | 80 nM | – | 72% | 95% | – | 100 nM | – | 98% | – |
| COc1cc(C(=O)NC(=S)Nc2ccc(Cl)c(NC(=O)c3ccccc3)c2)cc(OC)c1OC | – | – | 190 nM | – | 96% | 69% | – | 990 nM | – | 89% | – |
| COc1cc(C(=O)NC(=S)Nc2ccc(Cl)c(NC(=O)c3ccc(-c4ccccc4)cc3)c2)cc(OC)c1OC | – | – | 130 nM | – | 101% | 85% | – | 380 nM | – | 99% | – |
| COc1cc(C(=O)NC(=O)Nc2cccc(NC(=O)c3cc4ccccc4[nH]3)c2)cc(OC)c1OC | – | – | 110 nM | – | 97% | 85% | – | 220 nM | – | 90% | – |
